Common to all, as to type: functional
For experiment [1], the system named is Candida albicans. Nature of the experiment: Antifungal activity against Candida albicans B311 by standard microdilution method. A digest of the protocol: (§1)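 Minimum inhibitory concentration measured by standard broth microdilution in 96-well microplates against the named yeast strain.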
Experiment [2] relates to Cryptococcus neoformans. Nature of the experiment: Antifungal activity against Cryptococcus neoformans ATCC 36556 by standard microdilution method. A digest of the protocol:
as §1

Experiment [3] relates to Cryptococcus neoformans. Description: Antifungal activity against Cryptococcus neoformans 96-69 by standard microdilution method.
Experiment [4] has as its system Candida albicans. Nature of the experiment: Antifungal activity against Candida albicans ATCC 10259 by standard microdilution method. In a few lines:
as §1

Experiment [5] concerns Candida albicans. Nature of the experiment: Antifungal activity against Candida albicans 572-27 by standard microdilution method. A digest of the protocol:
as §1

A further experiment deals with Aspergillus fumigatus. Nature of the experiment: Antifungal activity against Aspergillus fumigatus ATCC 13073 by standard microdilution method. In a few lines: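 MIC read from a 96-well microplate broth microdilution run by the standard method, with Sabouraud dextrose broth as the medium for A. fumigatus ATCC 13073.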

Converted amounts (≈) assume the structure as drawn.

Take `C[N+](C)(C)CCOP(=O)([O-])OCCCCCCCCCCCCCCOP(=O)([O-])OCC[N+](C)(C)C`: the MIC in the experiment with Candida albicans [1], in the experiment with Cryptococcus neoformans [2], in the experiment with Cryptococcus neoformans [3], in the experiment on Candida albicans [4] and in the experiment on Candida albicans [5] was 250 µg/mL (≈ 446 µM) each time.

`O=P(OCCCCCCCCCCCCCCCCOP(=O)(Oc1ccccc1)Oc1ccccc1)(Oc1ccccc1)Oc1ccccc1`: the MIC against Candida albicans [1] is 250 µg/mL (≈ 346 µM); in the experiment on Aspergillus fumigatus, above 500 µg/mL; against Cryptococcus neoformans [2], 62.5 µg/mL (≈ 86.5 µM); against Cryptococcus neoformans [3], 125 µg/mL (≈ 173 µM); with Candida albicans [4] it was 125 µg/mL (≈ 173 µM); against Candida albicans [5] it was 250 µg/mL (≈ 346 µM).

Consider `OCCCCCCCCCCCCCCCCCCCCCCO`, for which the MIC in the experiment on Candida albicans [1], against Aspergillus fumigatus, with Cryptococcus neoformans [2], with Cryptococcus neoformans [3], in the experiment on Candida albicans [4] and against Candida albicans [5] was above 500 µg/mL in each case.

Consider `C[N+](C)(C)CCOP(=O)(O)OCCCCCCCCCCCCCCCCCl.[Cl-]`, for which the MIC was determined as 1 µg/mL in the experiment with Candida albicans [1]; 3.1 µg/mL against Aspergillus fumigatus; 0.5 µg/mL against Cryptococcus neoformans [2]; 0.5 µg/mL in the experiment on Cryptococcus neoformans [3]; 0.5 µg/mL with Candida albicans [4]; 1 µg/mL against Candida albicans [5].

On to `CCCCCCCCCCCCCCCCO` [CETYL ALCOHOL], for which the MIC in the experiment with Candida albicans [1] was 250 µg/mL (≈ 1030 µM); in the experiment with Aspergillus fumigatus, above 500 µg/mL; in the experiment on Cryptococcus neoformans [2], 62.5 µg/mL (≈ 258 µM); in the experiment with Cryptococcus neoformans [3], 125 µg/mL (≈ 516 µM); against Candida albicans [4] it was 125 µg/mL (≈ 516 µM); against Candida albicans [5] it was 250 µg/mL (≈ 1030 µM).

As for `C[N+](C)(C)CCOP(=O)([O-])OCCCCCCCCCCCCCCCCOP(=O)([O-])OCC[N+](C)(C)C`, the MIC was 250 µg/mL (≈ 425 µM) in the experiment on Candida albicans [1]; 25 µg/mL (≈ 42.5 µM) in the experiment with Aspergillus fumigatus; 125 µg/mL (≈ 212 µM) against Cryptococcus neoformans [2]; 125 µg/mL (≈ 212 µM) against Cryptococcus neoformans [3]; 125 µg/mL (≈ 212 µM) in the experiment on Candida albicans [4]; 125 µg/mL (≈ 212 µM) with Candida albicans [5].

Turning to `CCCCCCCCCCCCCCCCCCCCCCOP(=O)(O)OCC[N+](C)(C)C.[Cl-]`, the MIC against Candida albicans [1] came out at 500 µg/mL; in the experiment on Cryptococcus neoformans [2] it was 250 µg/mL; in the experiment on Cryptococcus neoformans [3] it was 500 µg/mL; against Candida albicans [4], 500 µg/mL; against Candida albicans [5], 500 µg/mL.

As for `O=P(O)(OCCBr)OCCCCCCCCCCCCCCCCOP(=O)(O)OCCBr`, the MIC in the experiment on Candida albicans [1] worked out at 125 µg/mL (≈ 198 µM); against Cryptococcus neoformans [2], 62.5 µg/mL (≈ 98.8 µM); with Cryptococcus neoformans [3], 125 µg/mL (≈ 198 µM); in the experiment on Candida albicans [4], 62.5 µg/mL (≈ 98.8 µM); with Candida albicans [5], 125 µg/mL (≈ 198 µM).

Take `CCCCCCCCCCCCCCCCOP(=O)(O)O` [HEXADECYL DIHYDROGEN PHOSPHATE]: the MIC with Candida albicans [1] was 250 µg/mL; in the experiment on Aspergillus fumigatus, above 500 µg/mL; against Cryptococcus neoformans [2], 62.5 µg/mL; in the experiment with Cryptococcus neoformans [3] it was 62.5 µg/mL; with Candida albicans [4] it was 250 µg/mL; in the experiment with Candida albicans [5] it was 125 µg/mL.

`C[N+](C)(C)CCOP(=O)([O-])OCCCCCCCCCCCCOP(=O)([O-])OCC[N+](C)(C)C`: the MIC against Candida albicans [1] was 500 µg/mL (≈ 939 µM); in the experiment with Cryptococcus neoformans [2], 250 µg/mL (≈ 469 µM); in the experiment on Cryptococcus neoformans [3], 250 µg/mL (≈ 469 µM); against Candida albicans [4], 500 µg/mL (≈ 939 µM); against Candida albicans [5], 500 µg/mL (≈ 939 µM).

As for `O=P(OCCCCCCCCCCCCCCCCCCCCCCOP(=O)(Oc1ccccc1)Oc1ccccc1)(Oc1ccccc1)Oc1ccccc1`, the MIC in the experiment on Candida albicans [1] is 250 µg/mL (≈ 310 µM); against Aspergillus fumigatus, above 500 µg/mL; with Cryptococcus neoformans [2], 125 µg/mL (≈ 155 µM); in the experiment on Cryptococcus neoformans [3], 125 µg/mL (≈ 155 µM); against Candida albicans [4], 125 µg/mL (≈ 155 µM); with Candida albicans [5], 250 µg/mL (≈ 310 µM).

On to `O=P(O)(O)OCCCCCCCCCCCCCCCCOP(=O)(O)O`, for which the MIC is 250 µg/mL (≈ 598 µM) against Candida albicans [1]; above 500 µg/mL against Aspergillus fumigatus; 62.5 µg/mL (≈ 149 µM) in the experiment with Cryptococcus neoformans [2]; 125 µg/mL (≈ 299 µM) against Cryptococcus neoformans [3]; 125 µg/mL (≈ 299 µM) in the experiment on Candida albicans [4]; 250 µg/mL (≈ 598 µM) against Candida albicans [5].

For the compound `C[N+](C)(C)CCOP(=O)([O-])OCCCCCCCCCCCCCCCCCCCCCCOP(=O)([O-])OCC[N+](C)(C)C`, the MIC against Candida albicans [1] turned out to be 1 µg/mL (≈ 1.49 µM); against Aspergillus fumigatus, 0.08 µg/mL (≈ 0.119 µM); in the experiment with Cryptococcus neoformans [2], 0.04 µg/mL (≈ 0.0594 µM); in the experiment on Cryptococcus neoformans [3] it was 0.5 µg/mL (≈ 0.743 µM); against Candida albicans [4], 1.25 µg/mL (≈ 1.86 µM); against Candida albicans [5] it was 1 µg/mL (≈ 1.49 µM).

Take `O=P(O)(O)OCCCCCCCCCCCCCCCCCCCCCCOP(=O)(O)O`: the MIC against Candida albicans [1] is 250 µg/mL (≈ 497 µM); with Aspergillus fumigatus it was above 500 µg/mL; in the experiment with Cryptococcus neoformans [2], 62.5 µg/mL (≈ 124 µM); with Cryptococcus neoformans [3], 125 µg/mL (≈ 249 µM); in the experiment with Candida albicans [4], 250 µg/mL (≈ 497 µM); with Candida albicans [5], 250 µg/mL (≈ 497 µM).

With `C[N+](C)(C)CCOP(=O)([O-])OCCCCCCCCCCCCCCCCCCCCCCCCOP(=O)([O-])OCC[N+](C)(C)C`, the MIC amounted to 62.5 µg/mL (≈ 89.2 µM) in the experiment with Candida albicans [1]; 3.9 µg/mL (≈ 5.56 µM) against Cryptococcus neoformans [2]; 7.8 µg/mL (≈ 11.1 µM) in the experiment on Cryptococcus neoformans [3]; 31.2 µg/mL (≈ 44.5 µM) with Candida albicans [4]; 62.5 µg/mL (≈ 89.2 µM) in the experiment with Candida albicans [5].

On to `C[N+](C)(C)CCOP(=O)(O)OCCCCCCCCCCCCCCCl.[Cl-]`, for which the MIC against Candida albicans [1] is 7.8 µg/mL; in the experiment with Cryptococcus neoformans [2] it was 1 µg/mL; against Cryptococcus neoformans [3], 0.5 µg/mL; against Candida albicans [4], 7.8 µg/mL; against Candida albicans [5], 3.9 µg/mL.

Regarding `C[N+](C)(C)CCOP(=O)([O-])OCCCCCCCCCCCCCCCCCCCCOP(=O)([O-])OCC[N+](C)(C)C`, the MIC in the experiment on Cryptococcus neoformans [2] was 15.6 µg/mL (≈ 24.2 µM); in the experiment on Cryptococcus neoformans [3], 15.6 µg/mL (≈ 24.2 µM); in the experiment with Candida albicans [4], above 500 µg/mL; in the experiment with Candida albicans [5] it was above 500 µg/mL.

With `C[N+](C)(C)CCOP(=O)([O-])OCCCCCCCCCCCCCCCCCCCCCCOP(=O)([O-])OCC[N+](C)(C)C.Cl`, the MIC against Candida albicans [1] was 0.5 µg/mL; against Aspergillus fumigatus, 0.08 µg/mL; with Cryptococcus neoformans [2], 0.04 µg/mL; against Cryptococcus neoformans [3], 0.5 µg/mL; against Candida albicans [4], 1.25 µg/mL; in the experiment on Candida albicans [5], 0.5 µg/mL.

On to `OCCCCCCCCCCCCCCCCO`, for which the MIC against Candida albicans [1] is 250 µg/mL (≈ 967 µM); against Aspergillus fumigatus, above 500 µg/mL; against Cryptococcus neoformans [2] it was 62.5 µg/mL (≈ 242 µM); in the experiment with Cryptococcus neoformans [3], 62.5 µg/mL (≈ 242 µM); against Candida albicans [4], 125 µg/mL (≈ 484 µM); against Candida albicans [5] it was 250 µg/mL (≈ 967 µM).

As for `C[N+](C)(C)CCOP(=O)([O-])OCCCCCCCCCCCCCCCCCCOP(=O)([O-])OCC[N+](C)(C)C`, the MIC with Cryptococcus neoformans [2] was 500 µg/mL (≈ 811 µM); against Cryptococcus neoformans [3] it was above 500 µg/mL; against Candida albicans [4], above 500 µg/mL; in the experiment on Candida albicans [5], above 500 µg/mL.

Regarding `CCCCCCCCCCCCCCCCOP(=O)(O)OCC[N+](C)(C)C.[Cl-]`, the MIC with Candida albicans [1] is 1 µg/mL; with Cryptococcus neoformans [2], 0.5 µg/mL; in the experiment with Cryptococcus neoformans [3], 0.5 µg/mL; against Candida albicans [4] it was 0.5 µg/mL; in the experiment with Candida albicans [5], 1 µg/mL.

`O=P(O)(OCCBr)OCCCCCCCCCCCCCCCCCCCCCCOP(=O)(O)OCCBr`: the MIC is 500 µg/mL (≈ 698 µM) against Cryptococcus neoformans [2], 500 µg/mL (≈ 698 µM) against Cryptococcus neoformans [3], above 500 µg/mL in the experiment on Candida albicans [4] and above 500 µg/mL against Candida albicans [5].
